Data from ChEMBL document CHEMBL3259723, “Membrane active vancomycin analogues: a strategy to combat bacterial resistance” (J Med Chem, 2014).
Activity calls are given as the source filed them. No cut-off for these calls is given here.

Assays:
Enterococcus faecium [1] = assay: Antibacterial activity against vancomycin-resistant VanA phenotype of Enterococcus faecium ATCC 51559 assessed as growth inhibition by broth microdilution method; format: functional
Method in brief: (§1)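 Broth microdilution per CLSI; compounds serially diluted in sterile water, added to bacteria at 10^5 CFU/mL (diluted from 6 h cultures). Incubated at 37 °C, OD600 read. Triplicate wells, experiment done at least twice. Mean OD plotted against concentration and fitted sigmoidally; MIC taken where OD matches the no-bacteria control.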

Staphylococcus aureus [2] = assay: Antibacterial activity against methicillin-sensitive Staphylococcus aureus MTCC 737 assessed as growth inhibition by broth microdilution method; format: functional
Method in brief: (§2)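 Broth microdilution per CLSI; compounds serially diluted in autoclaved water. Bacteria grown 6 h in suitable media, diluted to 10⁵ CFU/mL; compound added to bacterial suspension, incubated at 37 °C, OD600 read. Triplicate wells, experiment done at least twice; mean OD versus concentration sigmoidally fitted, MIC taken where OD equals no-bacteria control.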

Enterococcus faecium [3] = assay: Antibacterial activity against vancomycin-sensitive Enterococcus faecium ATCC 19634 assessed as growth inhibition by broth microdilution method; format: functional; method in brief: as §2
Staphylococcus aureus [4] = assay: Antibacterial activity against methicillin-resistant Staphylococcus aureus ATCC 33591 assessed as growth inhibition by broth microdilution method; format: functional; method in brief: as §1
Staphylococcus aureus [5] = assay: Antibacterial activity against methicillin-resistant Staphylococcus aureus ATCC 33591 assessed as induction of cytoplasmic membrane permeabilization at 10 uM measured for 10 mins by propidium iodide uptake assay; format: functional, organism-based
Method in brief: (§3)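 Mid-log (6 h) cells harvested at 4 °C, washed and resuspended in PBS pH 7.2. Compound added to cells with 10 μM propidium iodide. Fluorescence (ex 535/em 617 nm) monitored 10 min at RT; the rise in PI fluorescence taken as inner membrane permeabilization.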

Enterococcus faecium [6] = assay: Antibacterial activity against vancomycin-resistant VanA phenotype of Enterococcus faecium ATCC 51559 assessed as leakage of intracellular potassium ion at 10 uM measured for 10 mins by PBFI-AM dye-based spectrofluorometric analysis; format: functional, organism-based
Method in brief: (§4)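 Mid-log (6 h) cells washed twice and resuspended in 10 mM HEPES pH 7.2 with 0.5% glucose. Signal stabilized 60 s at RT, then 1 μM PBFI-AM added and a 2 min baseline recorded before compound.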

Staphylococcus aureus [7] = assay: Antibacterial activity against methicillin-resistant Staphylococcus aureus ATCC 33591 assessed as induction of membrane depolarization at 10 uM measured for 10 mins by DiSC3(5) dye-based spectrofluorometric analysis; format: functional, organism-based
Method in brief: (§5)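 Membrane potential assay with DiSC3(5): dye added to cells until maximal uptake, seen as a fluorescence minimum (about 10 min). Compounds then added and depolarization followed as the fluorescence increase over a further 10 min.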

Staphylococcus aureus [8] = assay: Antibacterial activity against vancomycin-intermediate-resistant Staphylococcus aureus assessed as growth inhibition by broth microdilution method; format: functional; method in brief: as §1
Enterococcus faecium [9] = assay: Antibacterial activity against vancomycin-resistant VanA phenotype of Enterococcus faecium ATCC 51559 assessed as induction of membrane depolarization at 10 uM measured for 10 mins by DiSC3(5) dye-based spectrofluorometric analysis; format: functional, organism-based; method in brief: as §5
Enterococcus faecium [10] = assay: Antibacterial activity against vancomycin-resistant VanA phenotype of Enterococcus faecium ATCC 51559 assessed as induction of cytoplasmic membrane permeabilization at 10 uM measured for 10 mins by propidium iodide uptake assay; format: functional, organism-based; method in brief: as §3
Enterococcus faecium [11] = assay: Antibacterial activity against vancomycin-resistant VanA phenotype of Enterococcus faecium ATCC 51559 assessed as induction of membrane depolarization measured at < 3 mins by DiSC3(5) dye-based spectrofluorometric analysis; format: functional, organism-based; method in brief: as §5
Staphylococcus aureus [12] = assay: Antibacterial activity against methicillin-resistant Staphylococcus aureus ATCC 33591 assessed as induction of membrane depolarization measured at < 3 mins by DiSC3(5) dye-based spectrofluorometric analysis; format: functional, organism-based; method in brief: as §5
Staphylococcus aureus [13] = assay: Antibacterial activity against methicillin-resistant Staphylococcus aureus ATCC 33591 assessed as leakage of intracellular potassium ion at 10 uM measured for 10 mins by PBFI-AM dye-based spectrofluorometric analysis relative to control; format: functional; method in brief: as §4
Staphylococcus aureus [14] = assay: Antibacterial activity against methicillin-resistant Staphylococcus aureus ATCC 33591 assessed as induction of cytoplasmic membrane permeabilization measured within 5 mins by propidium iodide uptake assay; format: functional, organism-based; method in brief: as §3
Staphylococcus aureus [15] = assay: Bactericidal activity against methicillin-resistant Staphylococcus aureus ATCC 33591 infected in 90% human whole blood at 3.6 uM after 3 hrs; format: functional, organism-based
Method in brief: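 MRSA (30 μL of 10^6 CFU/mL in 0.9% saline) mixed with compound at 3.6 μM and 270 μL fresh human whole blood. Incubated 3 h at 37 °C.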

Staphylococcus aureus [16] = assay: Bacteriostatic activity against methicillin-resistant Staphylococcus aureus ATCC 33591 measured over 24 hrs; format: functional, organism-based
Method in brief: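 MRSA in yeast-dextrose broth, starting inoculum 1.6 × 10^8 CFU/mL. […] Samples taken at 0, 1, 2, 3, 6 and 24 h, diluted 10-fold serially in saline and plated on yeast-dextrose agar. Colonies counted after 24 h at 37 °C; log10 CFU/mL reported.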

Staphylococcus aureus [17] = assay: Antibacterial activity against methicillin-resistant Staphylococcus aureus ATCC 33591 infected in CD-1 mouse neutropenic thigh infection model assessed as reduction of bacterial burden in thigh at 12 mg/kg, iv bid administered as 12 hrs interval measured after 24 hrs; format: functional, organism-based; parameters: dose 12 mg/kg
Method in brief: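 Neutropenic mouse thigh model: about 50 μL MRSA inoculum injected into the thigh. About 1 h later, iv treatment twice at 12 h intervals with saline, vancomycin or compound at 12 mg/kg. At 24 h, thigh homogenate dilutions plated and incubated overnight at 37 °C; titer expressed as log10 CFU/g thigh.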

Staphylococcus aureus [18] = assay: Ratio of MIC for methicillin-resistant Staphylococcus aureus ATCC 33591 measured after 52 serial passages to MIC for methicillin-resistant Staphylococcus aureus ATCC 33591; format: functional
Method in brief: (§6)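 Serial passage: the MIC assay is run against MRSA, then cells from the one-half-MIC well of the previous assay are harvested and inoculated into fresh yeast-dextrose broth for the next MIC assay after 24 h incubation. Repeated for […] passages; MIC plotted against passage number and fold increase in MIC determined.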

Staphylococcus aureus [19] = assay: Antibacterial activity against methicillin-resistant Staphylococcus aureus ATCC 33591 assessed as growth inhibition measured after 20 serial passages; format: functional, organism-based; method in brief: as §6

SMILES | MIC (Enterococcus faecium [1]) | Activity (Staphylococcus aureus [5]) | Activity (Enterococcus faecium [6]) | Activity (Staphylococcus aureus [7]) | MIC (Staphylococcus aureus [2]) | MIC (Staphylococcus aureus [8]) | MIC (Enterococcus faecium [3]) | Activity (Enterococcus faecium [9]) | Activity (Enterococcus faecium [10]) | MIC (Staphylococcus aureus [4]) | Activity (Staphylococcus aureus [13]) | other results
CN[C@H]1C(=O)N[C@@H]2Cc3ccc(cc3)Oc3cc4cc(c3O[C@@H]3O[C@H](C(=O)O)[C@@H](O)[C@H](O)[C@H]3NC(=O)CCCCCCCCC(C)C)Oc3ccc(cc3Cl)[C@@H](O)[C@@H]3NC(=O)[C@H](NC(=O)[C@@H]4NC(=O)[C@@H](NC2=O)c2cc(cc(O)c2Cl)Oc2cc1ccc2O)c1ccc(O)c(c1)-c1c(O[C@H]2O[C@H](CO)[C@@H](O)[C@H](O)[C@@H]2O)cc(O)cc1[C@@H](C(=O)NCCCN(C)C)NC3=O [DALBAVANCIN] |  |  |  |  |  |  |  |  |  |  |  | MIC90 (Enterococcus faecium [1]): > 18 µM; MIC90 (Staphylococcus aureus [2]): 0.04 µM; MIC90 (Enterococcus faecium [3]): 0.08 µM; MIC90 (Staphylococcus aureus [4]): 0.04 µM
CC[N+](C)(C)CCCNC(=O)[C@H]1NC(=O)[C@H]2NC(=O)[C@H](NC(=O)[C@@H]3NC(=O)[C@H](CC(N)=O)NC(=O)[C@H](NC(=O)[C@@H](CC(C)C)NC)[C@H](O)c4ccc(c(Cl)c4)Oc4cc3cc(c4O[C@@H]3O[C@H](CO)[C@@H](O)[C@H](O)[C@H]3O[C@H]3C[C@](C)(N)[C@H](O)[C@H](C)O3)Oc3ccc(cc3Cl)[C@H]2O)c2ccc(O)c(c2)-c2c(O)cc(O)cc21 | > 100 µM | inactive | inactive | inactive | 0.39 µM | 1.3 µM | 0.45 µM | inactive | inactive | 2.42 µM |  | 
CCCCCCCCCCNCCN[C@@]1(C)C[C@H](O[C@H]2[C@H](Oc3c4cc5cc3Oc3ccc(cc3Cl)[C@@H](O)[C@@H](NC(=O)[C@@H](CC(C)C)NC)C(=O)N[C@@H](CC(N)=O)C(=O)N[C@H]5C(=O)N[C@H]3C(=O)N[C@H](C(=O)N[C@H](C(=O)O)c5cc(O)c(CNCP(=O)(O)O)c(O)c5-c5cc3ccc5O)[C@H](O)c3ccc(c(Cl)c3)O4)O[C@H](CO)[C@@H](O)[C@@H]2O)O[C@@H](C)[C@H]1O [TELAVANCIN] |  |  |  |  |  |  |  |  |  |  |  | MIC90 (Enterococcus faecium [1]): 4 µM; MIC90 (Staphylococcus aureus [2]): 0.3 µM; MIC90 (Enterococcus faecium [3]): 0.15 µM; MIC90 (Staphylococcus aureus [4]): 0.3 µM
CCCC[N+](C)(C)CCCNC(=O)[C@H]1NC(=O)[C@H]2NC(=O)[C@H](NC(=O)[C@@H]3NC(=O)[C@H](CC(N)=O)NC(=O)[C@H](NC(=O)[C@@H](CC(C)C)NC)[C@H](O)c4ccc(c(Cl)c4)Oc4cc3cc(c4O[C@@H]3O[C@H](CO)[C@@H](O)[C@H](O)[C@H]3O[C@H]3C[C@](C)(N)[C@H](O)[C@H](C)O3)Oc3ccc(cc3Cl)[C@H]2O)c2ccc(O)c(c2)-c2c(O)cc(O)cc21 | > 100 µM | inactive | inactive | inactive | 0.37 µM | 1.14 µM | 0.31 µM | inactive | inactive | 0.6 µM |  | 
CCCCCCCCCCCCCCCCCC[N+](C)(C)CCCNC(=O)[C@H]1NC(=O)[C@H]2NC(=O)[C@H](NC(=O)[C@@H]3NC(=O)[C@H](CC(N)=O)NC(=O)[C@H](NC(=O)[C@@H](CC(C)C)NC)[C@H](O)c4ccc(c(Cl)c4)Oc4cc3cc(c4O[C@@H]3O[C@H](CO)[C@@H](O)[C@H](O)[C@H]3O[C@H]3C[C@](C)(N)[C@H](O)[C@H](C)O3)Oc3ccc(cc3Cl)[C@H]2O)c2ccc(O)c(c2)-c2c(O)cc(O)cc21.O=C([O-])C(F)(F)F | 1.9 µM |  | Active |  | 5.03 µM | 0.92 µM |  |  | Active |  | 99% | Activity (Enterococcus faecium [11]): Dose-dependent effect; Activity (Staphylococcus aureus [12]): Dose-dependent effect; Activity (Staphylococcus aureus [14]): Dose-dependent effect
CCCCCCCCCCCCCC[N+](C)(C)CCCNC(C)=O |  |  | inactive |  |  |  |  | inactive | inactive |  |  | 
CCCCCCCCCC[N+](C)(C)CCCNC(=O)[C@H]1NC(=O)[C@H]2NC(=O)[C@H](NC(=O)[C@@H]3NC(=O)[C@H](CC(N)=O)NC(=O)[C@H](NC(=O)[C@@H](CC(C)C)NC)[C@H](O)c4ccc(c(Cl)c4)Oc4cc3cc(c4O[C@@H]3O[C@H](CO)[C@@H](O)[C@H](O)[C@H]3O[C@H]3C[C@](C)(N)[C@H](O)[C@H](C)O3)Oc3ccc(cc3Cl)[C@H]2O)c2ccc(O)c(c2)-c2c(O)cc(O)cc21 | 3 µM |  | Active |  | 0.31 µM | 0.3 µM | 0.2 µM |  | Active | 0.31 µM | Active | Activity (Enterococcus faecium [11]): Dose-dependent effect; Activity (Staphylococcus aureus [12]): Dose-dependent effect; Activity (Staphylococcus aureus [14]): Dose-dependent effect
CCCCCCCCCCCCCCNCCCNC(=O)[C@H]1NC(=O)[C@H]2NC(=O)[C@H](NC(=O)[C@@H]3NC(=O)[C@H](CC(N)=O)NC(=O)[C@H](NC(=O)[C@@H](CC(C)C)NC)[C@H](O)c4ccc(c(Cl)c4)Oc4cc3cc(c4O[C@@H]3O[C@H](CO)[C@@H](O)[C@H](O)[C@H]3O[C@H]3C[C@](C)(N)[C@H](O)[C@H](C)O3)Oc3ccc(cc3Cl)[C@H]2O)c2ccc(O)c(c2)-c2c(O)cc(O)cc21 | 5 µM |  | inactive |  | 0.55 µM | 1 µM | 0.4 µM | inactive | inactive | 0.61 µM |  | 
CN[C@H](CC(C)C)C(=O)N[C@H]1C(=O)N[C@@H](CC(N)=O)C(=O)N[C@H]2C(=O)N[C@H]3C(=O)N[C@H](C(=O)N[C@H](C(=O)NCCCN(C)C)c4cc(O)cc(O)c4-c4cc3ccc4O)[C@H](O)c3ccc(c(Cl)c3)Oc3cc2cc(c3O[C@@H]2O[C@H](CO)[C@@H](O)[C@H](O)[C@H]2O[C@H]2C[C@](C)(N)[C@H](O)[C@H](C)O2)Oc2ccc(cc2Cl)[C@H]1O | > 100 µM | inactive | inactive | inactive | 0.62 µM | 1.47 µM | 0.63 µM | inactive | inactive | 0.61 µM |  | 
CN[C@H](CC(C)C)C(=O)N[C@H]1C(=O)N[C@@H](CC(N)=O)C(=O)N[C@H]2C(=O)N[C@H]3C(=O)N[C@H](C(=O)N[C@H](C(=O)O)c4cc(O)cc(O)c4-c4cc3ccc4O)[C@H](O)c3ccc(c(Cl)c3)Oc3cc2cc(c3O[C@@H]2O[C@H](CO)[C@@H](O)[C@H](O)[C@H]2O[C@H]2C[C@](C)(N)[C@H](O)[C@H](C)O2)Oc2ccc(cc2Cl)[C@H]1O [VANCOMYCIN] | 750 µM | inactive |  | inactive | 0.63 µM | 13 µM | 0.6 µM | inactive | inactive | 0.63 µM | 100% | Activity (Staphylococcus aureus [15]): Active; Activity (Staphylococcus aureus [16]): Dose-dependent effect; Activity (Staphylococcus aureus [17]): Active; Ratio (Staphylococcus aureus [18]): >20; Activity (Staphylococcus aureus [19]): Active
